Calls of active or inactive are those of the source. The rule behind the calls is not given here.
Key:
[1] = Oral bioavailability in rat; type: ADME, organism-based; settings: in vivo
Method in brief: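 Male SD rats with jugular cannulas were fasted overnight and dosed either by tail-vein IV bolus or orally (n = 3 per route). Serial jugular blood samples were taken up to 8 h. Plasma was frozen at −20 °C, protein-precipitated with acetonitrile containing internal standard, and quantified by LC-MS/MS.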

[2] = biological target: GABA-A receptor; alpha-1/beta-3/gamma-2 (Homo sapiens) (UniProt P14867+P18507+P28472); test: Percent maximum change in electrophysiological response in Xenopus oocytes expressing alpha-1-beta-3-gamma-2 GABA-A receptor; type: functional, cell-based; settings: Oocyte
Method in brief: (§1)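 Two-electrode voltage clamp on Xenopus oocytes injected with human GABA-A subunit cDNAs, 24-72 h expression, perfused with modified Barth's medium at pH 7.5, clamped between -40 and -70 mV. The GABA EC20 was titrated against a 3 mM GABA maximum. […] Result is % change of control current, mean ± SE of ≥4 oocytes.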

[3] = biological target: T1, GABA-A receptor; alpha-1/beta-3/gamma-2 (Homo sapiens, UniProt P14867+P18507+P28472); test: Binding affinity towards human alpha-1-beta-3-gamma-2 GABA-A receptor using [3H]Ro-151788 expressed in L(tk-) cells; type: cell-based
T1 sequence (P14867 whole entry): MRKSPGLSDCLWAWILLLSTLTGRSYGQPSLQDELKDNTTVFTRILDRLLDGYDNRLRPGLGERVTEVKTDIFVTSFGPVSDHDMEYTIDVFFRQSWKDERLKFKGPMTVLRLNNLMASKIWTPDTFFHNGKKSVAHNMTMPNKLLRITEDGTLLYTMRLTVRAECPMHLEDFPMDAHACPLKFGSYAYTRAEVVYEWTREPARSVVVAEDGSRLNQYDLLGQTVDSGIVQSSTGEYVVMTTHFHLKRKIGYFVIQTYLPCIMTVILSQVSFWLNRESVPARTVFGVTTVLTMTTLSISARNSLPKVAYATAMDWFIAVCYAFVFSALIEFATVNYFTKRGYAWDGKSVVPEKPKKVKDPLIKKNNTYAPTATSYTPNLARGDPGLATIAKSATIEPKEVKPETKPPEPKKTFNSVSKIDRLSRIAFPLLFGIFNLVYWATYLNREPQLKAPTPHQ
T1 sequence (P18507 whole entry): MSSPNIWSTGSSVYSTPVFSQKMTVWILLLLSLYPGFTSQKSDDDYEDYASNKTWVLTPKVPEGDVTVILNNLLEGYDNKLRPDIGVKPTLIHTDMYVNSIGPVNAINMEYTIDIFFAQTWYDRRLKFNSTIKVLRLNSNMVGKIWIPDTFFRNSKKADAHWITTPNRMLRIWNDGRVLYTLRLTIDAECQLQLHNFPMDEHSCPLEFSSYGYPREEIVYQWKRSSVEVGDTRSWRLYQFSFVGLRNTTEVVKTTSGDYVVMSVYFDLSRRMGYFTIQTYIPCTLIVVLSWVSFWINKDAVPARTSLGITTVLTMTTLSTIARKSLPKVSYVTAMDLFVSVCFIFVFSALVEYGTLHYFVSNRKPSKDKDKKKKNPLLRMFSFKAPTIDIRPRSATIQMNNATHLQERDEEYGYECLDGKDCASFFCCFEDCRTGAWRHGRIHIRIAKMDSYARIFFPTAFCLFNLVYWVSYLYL
T1 sequence (P28472 whole entry): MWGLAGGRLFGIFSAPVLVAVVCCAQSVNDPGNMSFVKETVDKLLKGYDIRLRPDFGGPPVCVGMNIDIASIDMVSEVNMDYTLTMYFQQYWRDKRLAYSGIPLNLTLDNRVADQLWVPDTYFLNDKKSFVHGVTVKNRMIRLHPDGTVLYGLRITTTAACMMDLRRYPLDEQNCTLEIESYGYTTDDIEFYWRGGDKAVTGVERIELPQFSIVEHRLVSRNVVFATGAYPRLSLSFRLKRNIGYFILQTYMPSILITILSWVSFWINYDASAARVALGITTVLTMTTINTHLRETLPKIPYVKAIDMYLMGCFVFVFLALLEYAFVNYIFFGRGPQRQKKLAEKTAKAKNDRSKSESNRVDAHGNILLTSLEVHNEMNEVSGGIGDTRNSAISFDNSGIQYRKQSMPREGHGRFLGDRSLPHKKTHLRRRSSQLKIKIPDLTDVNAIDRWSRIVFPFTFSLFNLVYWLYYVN

[4] = biological target: GABA-A receptor; alpha-3/beta-3/gamma-2 (Homo sapiens) (UniProt P18507+P28472+P34903); test: Percent maximum change in electrophysiological response in Xenopus oocytes expressing alpha-3-beta-3-gamma-2 GABA-A receptor; type: functional, cell-based; settings: Oocyte; method in brief: as §1
[5] = biological target: GABA-A receptor; alpha-2/beta-3/gamma-2 (Homo sapiens) (UniProt P18507+P28472+P47869); test: Percent maximum change in electrophysiological response in Xenopus oocytes expressing alpha-2-beta-3-gamma-2 GABA-A receptor; type: functional, cell-based; settings: Oocyte; method in brief: as §1
[6] = biological target: T2, GABA-A receptor; alpha-5/beta-3/gamma-2 (Homo sapiens) (UniProt P18507+P28472+P31644); test: Percent change in electrophysiological response in Xenopus oocytes expressing Alpha-5-beta-3-gamma-2 GABA-A receptor; type: functional, cell-based; settings: Oocyte; method in brief: as §1
[7] = biological target: T2, GABA-A receptor; alpha-5/beta-3/gamma-2 (Homo sapiens); test: Percent maximum change in electrophysiological response in Xenopus oocytes expressing alpha-5-beta-3-gamma-2 GABA-A receptor; type: functional, cell-based; settings: Oocyte; method in brief: as §1
[8] = biological target: T3, GABA-A receptor; alpha-2/beta-3/gamma-2 (Homo sapiens, UniProt P18507+P28472+P47869); test: Binding affinity towards human gamma-aminobutyric-acid A receptor alpha-2-beta-3-gamma-2 using [3H]Ro-151788 expressed in L(tk-) cells; type: cell-based
T3 sequence (P18507 whole entry): T1 sequence (P18507 whole entry)
T3 sequence (P28472 whole entry): T1 sequence (P28472 whole entry)
T3 sequence (P47869 whole entry): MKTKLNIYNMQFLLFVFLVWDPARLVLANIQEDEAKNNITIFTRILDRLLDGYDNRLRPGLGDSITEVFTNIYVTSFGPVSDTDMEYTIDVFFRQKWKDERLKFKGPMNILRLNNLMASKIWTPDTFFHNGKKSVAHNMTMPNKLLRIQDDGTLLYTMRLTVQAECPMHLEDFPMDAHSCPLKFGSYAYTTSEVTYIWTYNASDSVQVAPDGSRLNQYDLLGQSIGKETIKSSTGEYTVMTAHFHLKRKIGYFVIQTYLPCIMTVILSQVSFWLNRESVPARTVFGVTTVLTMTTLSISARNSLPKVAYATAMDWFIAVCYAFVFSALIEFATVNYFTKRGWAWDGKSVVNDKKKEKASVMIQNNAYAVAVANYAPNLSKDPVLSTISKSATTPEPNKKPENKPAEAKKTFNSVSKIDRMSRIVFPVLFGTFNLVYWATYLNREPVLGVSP

[9] = biological target: GABA-A receptor; alpha-6/beta-3/gamma-2 (Homo sapiens, UniProt P18507+P28472+Q16445); test: Inhibition of [3H]Ro-151788 binding to human alpha-6-beta-3-gamma-2 GABA-A receptor expressed in L(tk-) cells; type: cell-based
Sequence of GABA-A receptor; alpha-6/beta-3/gamma-2 (Q16445 whole entry, one chain of several): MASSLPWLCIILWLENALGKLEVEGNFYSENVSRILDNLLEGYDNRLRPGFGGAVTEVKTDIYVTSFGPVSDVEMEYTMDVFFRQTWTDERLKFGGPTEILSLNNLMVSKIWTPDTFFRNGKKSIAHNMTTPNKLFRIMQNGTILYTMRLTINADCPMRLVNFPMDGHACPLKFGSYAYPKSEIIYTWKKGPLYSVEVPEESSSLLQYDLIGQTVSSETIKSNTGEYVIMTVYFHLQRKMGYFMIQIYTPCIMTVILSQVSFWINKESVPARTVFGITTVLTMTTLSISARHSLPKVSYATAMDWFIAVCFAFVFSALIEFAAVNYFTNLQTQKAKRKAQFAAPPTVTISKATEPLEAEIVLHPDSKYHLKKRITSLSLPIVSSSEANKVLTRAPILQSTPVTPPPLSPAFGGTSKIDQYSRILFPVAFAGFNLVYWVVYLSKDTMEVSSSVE

[10] = test system: Rattus norvegicus; test: Tested for cognitive performance in rats in delayed matching-to-place version of water maze test at 1 mg/kg p.o.; Significant enhancement in performance; type: functional, organism-based; parameters: dose 1 mg/kg

With Cc1cc(-c2nnc3c4ccccc4c(OCc4ccccn4)nn23)no1 the bioavailability [1] was 41%, the Efficacy [2] was -14% and the Ki [3] was 1.4 nM. It also gave an Efficacy [4] of -17%, an Efficacy [5] of -7% and an Efficacy [6] of -46%. For the same compound, the Efficacy [7] was -45%, the Ki [8] was 2.7 nM and the Ki [9] was 4410 nM. The Activity [10] was “Active”.
